PMC6777294 (ACS Omega, 2019)
Where two headings read alike, the source gives them in different places.

Legend:
hMAO-B [1] = target: T1, hMAO-B (Homo sapiens, UniProt P27338); assay: In vitro human MAO inhibitory assay; format: biochemical
T1 sequence (P27338 1-520): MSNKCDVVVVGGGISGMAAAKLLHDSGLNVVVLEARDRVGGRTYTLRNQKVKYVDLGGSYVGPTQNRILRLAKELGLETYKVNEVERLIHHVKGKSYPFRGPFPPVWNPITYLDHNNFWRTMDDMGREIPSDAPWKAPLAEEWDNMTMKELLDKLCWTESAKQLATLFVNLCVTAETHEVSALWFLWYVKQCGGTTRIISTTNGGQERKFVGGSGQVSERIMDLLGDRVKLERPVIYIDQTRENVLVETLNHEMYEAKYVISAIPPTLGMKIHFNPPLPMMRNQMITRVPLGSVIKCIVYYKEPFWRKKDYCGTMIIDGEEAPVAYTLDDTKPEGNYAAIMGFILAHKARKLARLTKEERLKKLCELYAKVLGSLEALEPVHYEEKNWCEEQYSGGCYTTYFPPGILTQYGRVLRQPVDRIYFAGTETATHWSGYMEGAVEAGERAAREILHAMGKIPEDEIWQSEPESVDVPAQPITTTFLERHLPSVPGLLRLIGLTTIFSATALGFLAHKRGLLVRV

rat MAO enzyme = details: cited from earlier work
hMAO-A [2] = target: T2, hMAO-A (Homo sapiens, UniProt P21397); assay: biochemical; details: Table 2; for IC50: IC50 (μM) hMAO-A (n = 3), log dose inhibition curve, mean ± SD of triplicate; for SI (selective index): ratio of hMAO-B IC50/hMAO-A IC50
T2 sequence (P21397 1-527): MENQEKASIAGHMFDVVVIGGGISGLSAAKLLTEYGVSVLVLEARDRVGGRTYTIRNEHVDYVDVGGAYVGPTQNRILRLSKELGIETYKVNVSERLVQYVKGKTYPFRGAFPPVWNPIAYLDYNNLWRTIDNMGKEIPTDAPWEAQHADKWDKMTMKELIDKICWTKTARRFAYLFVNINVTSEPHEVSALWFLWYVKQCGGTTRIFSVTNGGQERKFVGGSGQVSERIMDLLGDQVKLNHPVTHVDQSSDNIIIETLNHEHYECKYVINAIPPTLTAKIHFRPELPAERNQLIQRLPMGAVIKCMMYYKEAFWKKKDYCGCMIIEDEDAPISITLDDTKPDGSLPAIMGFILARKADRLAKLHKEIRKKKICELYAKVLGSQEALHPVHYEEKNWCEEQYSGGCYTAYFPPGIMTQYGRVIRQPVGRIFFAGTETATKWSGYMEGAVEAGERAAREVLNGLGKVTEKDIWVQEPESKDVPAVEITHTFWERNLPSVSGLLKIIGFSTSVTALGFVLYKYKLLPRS

hMAO-A [3] = target: T2, hMAO-A; assay: Enzyme kinetics of hMAO-A inhibition; format: biochemical; details: for inhibition type: hMAO-A, determined by Lineweaver–Burk plot
Outline: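 hMAO-A activity was measured with the chemiluminescent MAO-Glo kit assay. Reactions ran at three MAO substrate concentrations (320, 160 and 80 μM), with or without test compound. Michaelis–Menten and Lineweaver–Burk plots gave Km, Vmax and inhibition mode. Ki came from secondary plots: Kic for inhibitor binding free enzyme, Kiu for binding the enzyme–substrate complex.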

hMAO-A [4] = target: T2, hMAO-A; details: data reproduced from recent publication ref 32; cited from earlier work
hMAO-B [5] = target: T1, hMAO-B; assay: Enzyme kinetics of hMAO-B inhibition; format: biochemical
Outline: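 For hMAO-B, chemiluminescent MAO-Glo kit reactions were set up at three MAO substrate levels (32, 16 and 8 μM), with or without test compound. Inhibition mode, Km and Vmax were read from Michaelis–Menten and Lineweaver–Burk plots. Secondary plots gave Ki: Kic for inhibitor binding free enzyme, Kiu for binding the enzyme–substrate complex.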

mouse liver MAO enzyme = details: cited from earlier work

Structure (SMILES) | IC50 (hMAO-B [1]) | activity against rat MAO enzyme (rat MAO enzyme) | IC50 (hMAO-A [2]) | other results
O=C1c2cccc(O)c2C(=O)c2c(O)cc(CO)cc21 [Compound 9, aloe-emodin] | > 400 µM | inactive | 2.47 ± 0.14 µM | Ki (hMAO-A [3]): 0.5 µM; inhibition type (hMAO-A [3]): competitive
Cc1cc(O)c2c(c1)C(=O)c1cccc(O)c1C2=O [Compound 1, chrysophanol] | > 400 µM | inactive | > 400 µM | 
COc1cc(O)c2c(O)c3c(=O)cc(C)oc3cc2c1 [Compound 13, rubrofusarin] | 91.4 ± 1.31 µM |  |  | Kiu (binding constant of inhibitor with enzyme–substrate complex) (hMAO-A [4]): 4.22; inhibition type (hMAO-A [4]): mixed-type; SI (selective index) (hMAO-A [2]): 15.49
COc1cc(O)cc2c1C(=O)c1c(O)cc(C)cc1C2=O [Compound 12, questin] | 10.6 ± 0.28 µM |  | 0.17 ± 0.01 µM | Ki (hMAO-B [5]): 4.14 µM; inhibition type (hMAO-B [5]; hMAO-B, determined by Lineweaver–Burk plot): competitive; Ki (hMAO-A [3]): 0.13 µM; inhibition type (hMAO-A [3]): competitive
Cc1cc(O)c2c(c1)C(=O)c1cc(O)cc(O)c1C2=O [Compound 10, emodin] | 54.7 ± 0.74 µM | inactive | 23.3 ± 1.46 µM | IC50 (mouse liver MAO enzyme): 37 µM
COc1c(O)c(C)cc2c1C(=O)c1c(O)cccc1C2=O [Compound 4, obtusifolin] | > 400 µM |  | 31.8 ± 0.6 µM | 
COc1cc(O)c2c(c1)C(=O)c1cc(C)cc(O)c1C2=O [Compound 2, physcion] | > 400 µM | inactive | > 400 µM | 
COc1c(O)cc2c(c1O)C(=O)c1c(cc(C)c(O)c1OC)C2=O [Compound 5, aurantio-obtusin] | 174 ± 1.86 µM |  | 27.2 ± 0.85 µM | SI (selective index) (hMAO-A [2]): 6.40
COc1cc2c(c(OC)c1OC)C(=O)c1c(cc(C)c(O)c1OC)C2=O [Compound 6, chryso-obtusin] | > 400 µM |  | 328 ± 10.2 µM | 
O=C1c2cccc(O)c2C(=O)c2c(O)cccc21 [1,8-dihydroxyanthraquinone] |  | inactive |  | 
O=C(O)c1cc(O)c2c(c1)C(=O)c1cccc(O)c1C2=O [rhein] |  | inactive |  | 
